Data reported in PMC9301635 (ACS Omega, 2022).
Like-named read-outs stand apart in the source and are kept apart here.

What was measured:
CT26 [1] = assay: Crystal violet; assay type: cell-based, mouse; details: read-out: IC50 CT26 CV
Method in brief: (§1)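 Cells were grown in RPMI-1640 with 10% FCS and antibiotics at 37 °C, 5% CO2. Seeding per well was CT26 4 × 10^3, HT-29 1.5 × 10^4, SW480 3 × 10^3 and HCT116 5 × 10^3, with overnight adherence. Test compound came from a 200 mM DMSO stock (≤0.1% DMSO final) and was applied at 0–200 μM for 72 h. Viability was read by MTT or crystal violet, in triplicate.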

HCT116 [2] = assay: MTT viability test, HCT116; assay type: cell-based, human; details: read-out: IC50 HCT116 MTT
Method in brief: as §1

HT29 [3] = assay: MTT viability test, HT29; assay type: cell-based, human; details: read-out: IC50 HT29 MTT
Method in brief: as §1

SW480 cells [4] = assay: Caspase activation, ApoStat flow cytometry, SW480; assay type: cell-based, human; details: IC50 dose, 72 h, fluorescence-labeled pan-caspase inhibitor
Method in brief: (§2)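 Seeding in six-well plates was HCT116 2 × 10^5/well and SW480 1.5 × 10^5/well. Cells were exposed to test compound (DMSO vehicle, ≤0.1%) for 72 h. They were then stained with the FITC-labelled pan-caspase inhibitor ApoStat according to the manufacturer's protocol. The percentage of caspase-active cells was measured by flow cytometry. Data are representative of three independent experiments.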

SW480 [5] = assay: MTT viability test, SW480; assay type: cell-based, human; details: read-out: IC50 SW480 MTT
Method in brief: as §1

COX-1 = details: read-out: IC50(COX-1) literature value; in blood; cited from earlier work
human COX-2 = target: T1, human COX-2 (Homo sapiens, UniProt P35354); assay: biochemical; assay type: biochemical; details: for % inhibition @ 100 μM COX-2: 100 μM compound
T1 sequence (P35354 18-604): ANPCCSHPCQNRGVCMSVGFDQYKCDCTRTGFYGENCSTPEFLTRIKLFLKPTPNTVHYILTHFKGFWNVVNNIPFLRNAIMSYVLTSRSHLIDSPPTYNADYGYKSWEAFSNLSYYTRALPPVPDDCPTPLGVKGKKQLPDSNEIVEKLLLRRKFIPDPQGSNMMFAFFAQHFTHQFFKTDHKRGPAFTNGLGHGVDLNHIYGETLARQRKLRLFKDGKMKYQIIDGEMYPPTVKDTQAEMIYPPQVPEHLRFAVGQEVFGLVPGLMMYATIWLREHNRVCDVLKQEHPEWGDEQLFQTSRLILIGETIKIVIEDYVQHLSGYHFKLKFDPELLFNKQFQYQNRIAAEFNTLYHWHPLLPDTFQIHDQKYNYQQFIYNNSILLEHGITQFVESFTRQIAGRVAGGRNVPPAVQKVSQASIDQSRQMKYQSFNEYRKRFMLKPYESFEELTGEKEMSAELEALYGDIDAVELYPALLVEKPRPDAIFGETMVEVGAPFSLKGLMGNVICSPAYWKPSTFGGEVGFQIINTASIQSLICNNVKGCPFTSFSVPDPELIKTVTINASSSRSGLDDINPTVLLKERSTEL

CT26 [6] = assay: MTT viability test, CT26; assay type: cell-based, mouse; details: read-out: IC50 CT26 MTT
Method in brief: as §1

SW480 [7] = assay: Crystal violet; assay type: cell-based, human; details: read-out: IC50 SW480 CV
Method in brief: as §1

[8] = test system: human breast, bladder, and non-small lung cancer cell lines; details: read-out: cytotoxic potential; literature data; cited from earlier work
HCT116 cells [9] = assay: Caspase activation, ApoStat flow cytometry, HCT116; assay type: cell-based, human; details: IC50 dose, 72 h, fluorescence-labeled pan-caspase inhibitor
Method in brief: as §2

HT29 [10] = assay: Crystal violet; assay type: cell-based, human; details: read-out: IC50 HT29 CV
Method in brief: as §1

ovine COX-1 = target: T2, ovine COX-1 (Ovis aries, UniProt P05979); assay: COX Fluorescent Inhibitor Screening Assay Kit; assay type: biochemical; details: for % inhibition @ 100 μM COX-1: 100 μM compound
T2 sequence (P05979 25-600): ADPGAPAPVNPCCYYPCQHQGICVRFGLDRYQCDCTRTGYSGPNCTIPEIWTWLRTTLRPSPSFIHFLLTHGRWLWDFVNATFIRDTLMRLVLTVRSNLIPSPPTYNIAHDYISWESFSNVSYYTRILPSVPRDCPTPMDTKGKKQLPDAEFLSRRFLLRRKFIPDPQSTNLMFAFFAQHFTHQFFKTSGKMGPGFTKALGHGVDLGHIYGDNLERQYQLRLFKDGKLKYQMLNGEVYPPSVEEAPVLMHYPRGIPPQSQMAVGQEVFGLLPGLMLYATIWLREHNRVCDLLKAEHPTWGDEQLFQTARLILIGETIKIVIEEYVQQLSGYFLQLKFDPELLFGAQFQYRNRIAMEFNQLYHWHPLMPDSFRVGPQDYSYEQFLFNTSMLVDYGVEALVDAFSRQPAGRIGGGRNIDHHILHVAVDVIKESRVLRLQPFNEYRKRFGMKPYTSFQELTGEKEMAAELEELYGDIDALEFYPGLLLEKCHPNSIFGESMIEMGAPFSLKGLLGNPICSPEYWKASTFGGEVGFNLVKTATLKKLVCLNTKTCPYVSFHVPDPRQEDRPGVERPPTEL

HCT116 [11] = assay: Crystal violet; assay type: cell-based, human; details: read-out: IC50 HCT116 CV
Method in brief: as §1

SW480 cells [12] = assay: Cell proliferation, CFSE flow cytometry, SW480; assay type: cell-based, human; details: SW480, IC50 dose, 72 h
Method in brief: (§3)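 HCT116 (2 × 10^5/well) or SW480 (1.5 × 10^5/well) cells were prelabelled with 1 μM CFSE in six-well plates. They were then exposed to test compound in culture medium (≤0.1% DMSO) for 72 h. CFSE dilution was measured by flow cytometry. Data are representative of three independent experiments.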

HCT116 cells [13] = assay: ROS/RNS production, DHR flow cytometry, HCT116; assay type: cell-based, human; details: HCT116, IC50 dose, 72 h
Method in brief: (§4)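 HCT116 (2 × 10^5/well) and SW480 (1.5 × 10^5/well) cells in six-well plates were treated with test compound for 72 h. Treatment was in culture medium containing 1 μM dihydrorhodamine 123 (≤0.1% DMSO). Intracellular ROS/RNS was measured as fluorescence by flow cytometry. Data are representative of three independent experiments.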

HCT116 cells [14] = assay: Cell proliferation, CFSE flow cytometry, HCT116; assay type: cell-based, human; details: HCT116, IC50 dose, 72 h
Method in brief: as §3

SW480 cells [15] = assay: ROS/RNS production, DHR flow cytometry, SW480; assay type: cell-based, human; details: SW480, IC50 dose, 72 h
Method in brief: as §4

Row | Compound | caspase activation, % SW480 cells (SW480 cells [4]) [%] | caspase activation, % HCT116 cells (HCT116 cells [9]) [%] | IC50 (CT26 [1]; 72 h, COX-2 +) [µM] | IC50 (HCT116 [2]; 72 h, COX-2 –) [µM] | IC50 (HT29 [3]; 72 h, COX-2 +) [µM] | IC50 (SW480 [5]; 72 h, COX-2 –) [µM] | IC50 (CT26 [6]; 72 h, COX-2 +) [µM] | IC50 (SW480 [7]; 72 h, COX-2 –) [µM] | IC50 (HT29 [10]; 72 h, COX-2 +) [µM] | IC50 (HCT116 [11]; 72 h, COX-2 –) [µM] | % inhibition @ 100 μM COX-2 (human COX-2; no BSA) [%] | % inhibition @ 100 μM COX-1 (ovine COX-1; no BSA) [%] | further results
1 | Cc1cccc(Nc2ccccc2C(=O)O)c1C [compound 1, Mefenamic acid, reference compound] | 5.2 | 0.5 |  |  |  |  |  |  |  |  |  |  | IC50 (CT26 [1]; Mus musculus, CT26, 72 h): 163 ± 2 µM; IC50 (HCT116 [2]; Homo sapiens, HCT-116, 72 h): 96.2 ± 7.9 µM; IC50 (HT29 [3]; Homo sapiens, HT-29, 72 h): > 200 µM; IC50 (SW480 [5]; Homo sapiens, SW480, 72 h): 104 ± 6.4 µM; IC50 (COX-1): 1.94 µM; IC50 COX-2 (human COX-2): no IC50 value could be determined; inhibition at 100 µM (human COX-2; read-out: % inhibition @ 100 μM COX-2): 20%; IC50 (CT26 [6]; Mus musculus, CT26, 72 h): 114 ± 4.2 µM; IC50 (SW480 [7]; Homo sapiens, SW480, 72 h): 120 ± 6.1 µM; IC50 [8]: ~20 µM; IC50 (HT29 [10]; Homo sapiens, HT-29, 72 h): > 200 µM; IC50 (ovine COX-1): 0.12 µM; inhibition plateau COX-1 (ovine COX-1; concentration range between 1 and 100 μM): around 60%; inhibition at 100 µM (ovine COX-1; read-out: % inhibition @ 100 μM COX-1): 59%; IC50 (HCT116 [11]; Homo sapiens, HCT-116, 72 h): 101 ± 6.5 µM
2 | N-(1,2-Dicarba-closo-dodecaboran-9-yl)-2-benzoic acid [2c] |  |  | 93.3 ± 5.7 | 74.6 ± 4.8 | 183 ± 3.7 | 77.6 ± 0.1 | 61.6 ± 0.1 | 75.6 ± 4 | > 200 | 83.6 ± 3.8 |  |  | 
3 | N-(1,2-Dicarba-closo-dodecaboran-9-yl)-2-benzonitrile [2b] | 3.2 | 1.1 | 47.2 ± 2.3 | 34.4 ± 1.8 | 45.6 ± 2.7 | 39 ± 1.2 | 38.3 ± 0.4 | 24 ± 0.8 | > 200 | 35.5 ± 3.1 | 28 | 32 | cell division rate vs untreated cells (SW480 cells [12]): remarkably lower; ROS/RNS production (HCT116 cells [13]): increased; cell division rate vs untreated cells (HCT116 cells [14]): remarkably lower; ROS/RNS production (SW480 cells [15]): increased
4 | N-(1,7-Dicarba-closo-dodecaboran-9-yl)-2-benzoic acid [3c] |  |  | 160 ± 6.6 | 93.2 ± 7.6 | 184 ± 4.5 | 90.6 ± 3.3 | 76.5 ± 2.8 | 117 ± 7.9 | > 200 | 147 ± 8.6 |  | 11 | 
5 | N-(1,7-Dicarba-closo-dodecaboran-9-yl)-2-benzonitrile [3b] | 6.8 | 5.6 | 37.4 ± 1.2 | 28.2 ± 1.8 | 46.4 ± 2.9 | 23.8 ± 2.1 | 22.4 ± 1.7 | 24.9 ± 1.8 | 116 ± 2.2 | 31.8 ± 2.3 | 13 | 22 | cell division rate vs untreated cells (SW480 cells [12]): remarkably lower; cell division rate vs untreated cells (HCT116 cells [14]): remarkably lower
6 | N-(1,12-Dicarba-closo-dodecaboran-2-yl)-2-benzoic acid [4c] |  |  | 137 ± 3.1 | 67.6 ± 1.3 | 165 ± 0.3 | 77.8 ± 0.4 | 72.6 ± 4.5 | 76.4 ± 3.5 | > 200 | 77.4 ± 3.4 |  | 7 | 
7 | N-(1,12-Dicarba-closo-dodecaboran-2-yl)-2-benzonitrile [4b] |  |  | > 200 | > 200 | > 200 | > 200 | > 200 | > 200 | > 200 | > 200 |  | 12 | 
8 | Sodium rac-[N-(7,8-dicarba-closo-dodecaboran-6-yl)-2-benzonitrile] [compound 5] |  |  | 150 ± 4.9 | 129 ± 10 | 141 ± 7.8 | 121 ± 4.5 | 167 ± 8.8 | 84 ± 3.3 | 182 ± 1.7 | 115 ± 6 | 76 | 83 | IC50 (human COX-2; read-out: IC50 COX-2, no BSA): 33 µM; IC50 (ovine COX-1; read-out: IC50 COX-1, no BSA): 40 µM
